Experimental data published in publication PMC7238799 (Pulmonary Circulation, 2020).

Tests used:
plasma protein = settings: animals and humans; cited from earlier work
[1] = cited from earlier work
healthy subjects = assay: Single ascending dose; type: in vivo, human
How it was run: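 Subjects received a single oral dose of test compound or identical-appearing placebo capsule and were kept as in-patients. Over seven days, adverse events, vital signs, 12-lead ECG and safety labs (serum chemistry, hematology, urinalysis) were assessed at multiple time points. Data were summarized descriptively by treatment group.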

Multiple ascending dose = type: in vivo, human
How it was run: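 Healthy subjects were randomized to test compound or placebo by oral immediate-release capsule in the fasted state. In Cohorts 1–2 (2:1), 50 µg QD escalated to 100, 200, 300 and 400 µg every sixth day if tolerated. In Cohort 3 (4:1), 10 µg BID escalated to 20, 30, 40, 50 and 70 µg. K₂EDTA blood was drawn pre-dose and 0.25–24 h post-dose.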

[2] = total ralinepag, all single doses, n = 24
[3] = 10 µg BID, steady state, n = 20, mean (SD)
[4] = 30 µg QD, steady state, n = 3, mean (SD)
[5] = 40 µg BID, steady state, n = 9, mean (SD)
[6] = 50 µg BID, steady state, n = 6, mean (SD)
[7] = 50 µg QD, steady state, n = 16, mean (SD)

In the case of `O=C(O)COC[C@H]1CC[C@H](COC(=O)N(c2ccccc2)c2ccc(Cl)cc2)CC1` [ralinepag], the Plasma protein binding (plasma protein) is given as about 99%, the Enterohepatic recirculation ([1]; animals) is given as “observed” and the Oral bioavailability ([1]; mouse, rat, dog, and monkey) is given as “moderate to high”. For the same compound, the SAEs recorded (healthy subjects; any doses tested) was “no SAEs”, the “Vital signs, ECGs, safety laboratory tests” value (healthy subjects; any single dose level) was “no clinically significant safety issues” and the “Abdominal pain, subjects (%)” value (healthy subjects; single oral dose 30 µg, n = 6) was 0. The “Flushing, subjects (%)” value (healthy subjects; single oral dose 30 µg, n = 6) was 0, the “Headache, subjects (%)” value (healthy subjects; single oral dose 30 µg, n = 6) was 2 (33.3%) and the “Nausea, subjects (%)” value (healthy subjects; single oral dose 30 µg, n = 6) was 0. The “Number of AEs reported” value (healthy subjects; single oral dose 30 µg, n = 6) was 2, the “Pain in jaw, subjects (%)” value (healthy subjects; single oral dose 30 µg, n = 6) was 0 and the “Total (%) subjects with at least one AE” value (healthy subjects; single oral dose 30 µg, n = 6) was 2 (33.3%). The “Vomiting, subjects (%)” value (healthy subjects; single oral dose 30 µg, n = 6) was 0, the “Abdominal pain, subjects (%)” value (healthy subjects; single oral dose 50 µg, n = 6) was 1 (16.7%) and the “Flushing, subjects (%)” value (healthy subjects; single oral dose 50 µg, n = 6) was 0. For the same compound, the “Headache, subjects (%)” value (healthy subjects; single oral dose 50 µg, n = 6) was 5 (83.3%), the “Nausea, subjects (%)” value (healthy subjects; single oral dose 50 µg, n = 6) was 1 (16.7%) and the “Number of AEs reported” value (healthy subjects; single oral dose 50 µg, n = 6) was 11. For the same compound, the “Pain in jaw, subjects (%)” value (healthy subjects; single oral dose 50 µg, n = 6) was 2 (33.3%), the “Total (%) subjects with at least one AE” value (healthy subjects; single oral dose 50 µg, n = 6) was 5 (83.3%) and the “Vomiting, subjects (%)” value (healthy subjects; single oral dose 50 µg, n = 6) was 0. The “Abdominal pain, subjects (%)” value (healthy subjects; single oral dose 100 µg, n = 6) was 1 (16.7%), the “Flushing, subjects (%)” value (healthy subjects; single oral dose 100 µg, n = 6) was 1 (16.7%) and the “Headache, subjects (%)” value (healthy subjects; single oral dose 100 µg, n = 6) was 5 (83.3%). The “Nausea, subjects (%)” value (healthy subjects; single oral dose 100 µg, n = 6) was 2 (33.3%), the “Number of AEs reported” value (healthy subjects; single oral dose 100 µg, n = 6) was 17 and the “Pain in jaw, subjects (%)” value (healthy subjects; single oral dose 100 µg, n = 6) was 3 (50.0%). The “Total (%) subjects with at least one AE” value (healthy subjects; single oral dose 100 µg, n = 6) was 6 (100%), the “Vomiting, subjects (%)” value (healthy subjects; single oral dose 100 µg, n = 6) was 2 (33.3%) and the “Tolerability of the 200 µg single dose” value (healthy subjects; single oral dose 200 µg) was “not at 200 µg due to AEs of nausea and vomiting”. The “Flushing, subjects (%)” value (healthy subjects; single oral dose 200 µg, n = 6) was 1 (16.7%), the “Headache, subjects (%)” value (healthy subjects; single oral dose 200 µg, n = 6) was 5 (83.3%) and the “Nausea, subjects (%)” value (healthy subjects; single oral dose 200 µg, n = 6) was 3 (50.0%). The “Number of AEs reported” value (healthy subjects; single oral dose 200 µg, n = 6) was 21, the “Pain in jaw, subjects (%)” value (healthy subjects; single oral dose 200 µg, n = 6) was 1 (16.7%) and the “Total (%) subjects with at least one AE” value (healthy subjects; single oral dose 200 µg, n = 6) was 6 (100%). The “Vomiting, subjects (%)” value (healthy subjects; single oral dose 200 µg, n = 6) was 6 (100%), the Tolerated single dose (healthy subjects; single oral dose, IR capsule, healthy subjects) was “up to 100 µg” and the “Abdominal pain, subjects (%)” value (healthy subjects; [2]) was 3 (12.5%). The “Flushing, subjects (%)” value (healthy subjects; [2]) was 2 (8.3%), the “Headache, subjects (%)” value (healthy subjects; [2]) was 17 (70.8%) and the “Nausea, subjects (%)” value (healthy subjects; [2]) was 6 (25.0%). The “Number of AEs reported” value (healthy subjects; [2]) was 51, the “Pain in jaw, subjects (%)” value (healthy subjects; [2]) was 6 (25.0%) and the “Total (%) subjects with at least one AE” value (healthy subjects; [2]) was 19 (79.2%). For the same compound, the “Vomiting, subjects (%)” value (healthy subjects; [2]) was 8 (33.3%), the “Mean steady-state accumulation of total plasma exposure (AUC)” value (Multiple ascending dose; 10 µg BID) was 2.64 fold and the “Accumulation ratio Rac(Cmax)” value (Multiple ascending dose; [3]) was 2.07 (0.40). The “PTR (peak-to-trough plasma concentration ratio)” value (Multiple ascending dose; [3]) was 2.04 (0.32), the “PTR (peak-to-trough plasma concentration ratio)” value (Multiple ascending dose; 20 µg BID, steady state, n = 20, mean (SD)) was 1.97 (0.26) and the “PTR (peak-to-trough plasma concentration ratio)” value (Multiple ascending dose; 30 µg BID, steady state, n = 10, mean (SD)) was 1.95 (0.22). For the same compound, the “Ctrough,ss” value (Multiple ascending dose; [4]) was 0.72 (0.20) ng/mL, the “PTR (peak-to-trough plasma concentration ratio)” value (Multiple ascending dose; [4]) was 3.34 (1.20) and the “Ctrough,ss” value (Multiple ascending dose; [5]) was 1.51 (0.57) ng/mL. For the same compound, the “PTR (peak-to-trough plasma concentration ratio)” value (Multiple ascending dose; [5]) was 2.28 (0.40), the “Ctrough,ss” value (Multiple ascending dose; [6]) was 2.32 (0.78) ng/mL and the “PTR (peak-to-trough plasma concentration ratio)” value (Multiple ascending dose; [6]) was 2.00 (0.43). For the same compound, the “Mean EHL” value (Multiple ascending dose; 50 µg QD) was 18.4 h, the “Mean steady-state accumulation of total plasma exposure (AUC)” value (Multiple ascending dose; 50 µg QD) was 1.69 fold and the “Accumulation ratio Rac(AUC)” value (Multiple ascending dose; [7]) was 1.69 (0.24). The “Accumulation ratio Rac(Cmax)” value (Multiple ascending dose; [7]) was 1.54 (0.31), the “Ctrough,ss” value (Multiple ascending dose; [7]) was 0.76 (0.37) ng/mL and the “PTR (peak-to-trough plasma concentration ratio)” value (Multiple ascending dose; [7]) was 4.33 (2.12). For the same compound, the “PTR (peak-to-trough plasma concentration ratio)” value (Multiple ascending dose; 70 µg BID, steady state, single subject) was 2.36.
